The list is not random: actives were taken first. Their share in the collection is about 10%.
PMI act satM6P: human PMI activators, high substrate, primary screen, biochemical, fluorescence intensity, near-saturating mannose 6-phosphate; Mannose-6-phosphate isomerase (Homo sapiens), P34949; coupled PMI enzyme assay, resazurin fluorescence, 20 min; active compounds read high; 1 = untreated enzyme, 0 = substrate-free blank; activation factor at 20 µM; 0.34% of 190,000 active;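 active = activation factor of 2 or more at 20 µM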
Target sequence (P34949 whole entry, looked up): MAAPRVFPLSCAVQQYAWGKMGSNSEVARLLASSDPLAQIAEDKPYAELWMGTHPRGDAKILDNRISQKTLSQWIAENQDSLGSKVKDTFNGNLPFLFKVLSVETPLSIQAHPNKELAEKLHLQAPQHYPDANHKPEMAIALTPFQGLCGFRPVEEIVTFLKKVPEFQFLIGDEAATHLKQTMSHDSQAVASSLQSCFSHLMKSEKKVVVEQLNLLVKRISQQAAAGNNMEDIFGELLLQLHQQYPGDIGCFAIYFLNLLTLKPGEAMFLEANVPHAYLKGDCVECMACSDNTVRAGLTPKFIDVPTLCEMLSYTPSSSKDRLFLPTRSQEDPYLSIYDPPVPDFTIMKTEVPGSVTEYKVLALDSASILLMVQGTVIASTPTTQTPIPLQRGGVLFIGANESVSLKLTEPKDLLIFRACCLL
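Test system: Human PMI in coupled enzyme assay | Input: 15 ng/mL PMI | Medium: HEPES-buffered pH 7.4 with magnesium and detergent | Compound: One concentration, 20 µM, in 1% DMSO | Incubation: Enzyme reaction with compound 20 min at room temperature | Detection: Diaphorase-driven resazurin-to-resorufin fluorescence, excitation 544, emission 590 nm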
PMI activator: activators of human PMI, primary screen, biochemical, fluorescence intensity, near-Km mannose 6-phosphate. Mannose-6-phosphate isomerase (Homo sapiens), P34949. purified human PMI, coupled resazurin fluorescence, 20 min; active compounds read high; 1 = vehicle control, 0 substrate-free wells. 0.005% of 190,000 active. activation factor at 20 µM;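 active = activation factor of 2 or more at 20 µM, relative to plate controls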
Diaph act CS: compounds boosting diaphorase resazurin reduction – biochemical, uHTS, resorufin fluorescence, counter-screen for diaphorase-coupled primary assays, primary screen | Diaphorase/resazurin coupled assay, 16 min; active compounds read high; 1 = vehicle wells, 0 = NADH-free wells | activation factor at 20 µM | 0.005% of 190,000 active;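 active = diaphorase activity raised at least twofold by the compound at 20 µM; inactive = activation factor below 2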
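Assay system: bacterial diaphorase enzyme (C. kluyveri) / Input: enzyme 0.07 U/mL final / Medium: 50 mM HEPES pH 7.4 with 4.542 mM MgCl2, 0.005% Tween 20 / Doses: single compound dose of 20 µM, 1% DMSO final / Incubation: 16 min enzyme reaction, ambient temperature / Signal: fluorescence, excitation 544 nm and emission 590 nm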
WT yeast gro inh: growth inhibition of WT strain, primary screen, mitochondrial fusion inhibitor project, WT and mutant strains, chemical genetic; AID 1362, 2008; inhibition, % at 10 µM; mitochondrial fusion phenotypic screen; 2.1% of 190,000 active; in the data active = inhibition above about 58%; tested in S. cerevisiae
L major viab: Leishmania major promastigote growth inhibition, primary screen. Leishmania major promastigotes, resazurin fluorescence viability. inhibition, % at 10 µM. 9% of 200,000 active. AID 1063, 2008; in the data active = inhibition above about 50%;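 also: promastigotes grown with compound for 44 hours at 28 °C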
Starred values were filed as active, the others as inactive; . = no result shown.

SMILES | PMI act satM6P | PMI activator | Diaph act CS | WT yeast gro inh | L major viab
N#Cc1sc2nc(C3CC3)cc(-c3ccc(Cl)cc3)c2c1N | 0.9 | 0.8 | 0.8 | 72.0* | 9.4
CCOC(=O)N1CCC(N2CCCC(CO)(Cc3cccc(OC)c3)C2)CC1 (stereo not given) | . | . | . | 12.2 | 87.1*
Cc1cccn2c(=O)c(C=NCCO)c(Nc3ccc(Cl)cc3)nc12 | 1 | 1 | 1 | -7.9 | 15.9
O=C(CC(=O)NC1CCCCC1)N/N=C/c1ccccc1F | 1 | 1.1 | 1 | -8.2 | 4.5
O=C(CCOc1ccccc1)NCC(c1ccco1)N1CCCCC1 (stereo not given) | 1 | 0.9 | 0.9 | -17.4 | -6.0
Cc1cccc(-c2n[nH]c([N+](=O)[O-])n2)c1 | 1.1 | 1 | 0.9 | 3.6 | -3.9
CCCn1nnc(NC(=O)c2cccc(OCc3ccccc3)c2)n1 | 1 | 0.9 | 1 | -10.7 | 52.2*
Cc1cccc2c1N(CCCOc1ccccc1)C(=O)C2=O | 0.8 | 0.9 | 0.9 | -1.2 | -1.4
Cc1cc(C)c(S(=O)(=O)NCCc2ccccc2)c(C)c1 | 0.9 | 0.9 | 0.9 | 37.4 | -4.3
Cn1c(=O)oc2cc(S(=O)(=O)N3CCN(c4ccc(F)cc4)CC3)ccc21 | 0.9 | 1 | 0.9 | -12.8 | 60.4*
CC(C)(C)OC(=O)N1CCN(C(=O)Nc2ccc3c(c2)OCCO3)CC1 | 1 | 1 | 1 | -6.2 | -2.2
S=C(NCc1ccc(Cl)cc1)N1CCN(c2ccccn2)CC1 | 1 | 1 | 0.9 | -7.4 | -7.2
CC(C)OC(=O)/C(=C\c1cccc2ccccc12)NC(=O)c1ccccc1 | 1 | 0.9 | 0.9 | 17.0 | 91.0*
COC(=O)c1ccc(OCC(O)CN(CCO)CCO)cc1 (stereo not given) | 1 | 1 | 0.9 | -3.1 | 0.1
CCc1ccc2[nH]c(=O)c(CN(CCCN3CCOCC3)C(=O)Nc3cccc(Cl)c3)cc2c1 | 0.9 | 0.9 | 0.8 | -0.7 | 83.5*
Cc1ccc(C(=O)C[n+]2cccc3ccccc32)cc1 | 1.3 | 1.1 | 1 | 25.1 | 3.5
Cc1ccc(-n2c(C)cc(C(=O)CN3CCCCC3)c2C)cc1 | 1 | 1 | 1 | -9.2 | 86.0*
O=C(OCc1csc(-c2ccccc2)n1)c1ccccc1O | 0.9 | 0.9 | 0.9 | 45.1 | -11.2
Cc1ccc(NC(=O)C2(c3cccs3)CCOCC2)cc1C | 1.1 | 1 | 0.9 | -6.5 | -1.4
O=C(/C=C/c1cccc(Cl)c1)NCc1cccs1 | 1 | 0.9 | 0.9 | 1.7 | -0.8
COCC(=O)Nc1ccccc1Br | 0.8 | 1 | 0.9 | -11.2 | 54.3*
CC(=O)c1cnc(Nc2cccc(C)c2)s1 | 1.1 | 1 | 0.9 | -11.9 | 3.8
C=C(C)CN=C1NN=C(c2cc(C)n(-c3ccc(C)cc3)c2C)CS1 | 0.8 | 0.9 | 0.9 | 5.1 | 91.1*
O=C(NCCCN1CCOCC1)C(Sc1ccccc1)c1ccccc1 (stereo not given) | 0.9 | 0.9 | 0.9 | 0.0 | 90.5*
N#Cc1nc(-c2ccc(OCc3ccc(Cl)cc3)cc2)oc1N1CCC(C(N)=O)CC1 | 0.9 | 0.9 | 0.7 | 0.6 | -3.0
SMILES | PMI act satM6P | PMI activator | Diaph act CS | WT yeast gro inh | L major viab
Cc1ccc(C(=O)NCc2ccco2)cc1S(=O)(=O)Nc1cccc(Cl)c1 | 1.1 | 1 | 1 | -30.4 | 0.8
CCCCN(CC)CCCNC(=O)c1cc2cc3ccc(OC)cc3nc2o1 | 1 | 1 | 1 | 17.8 | 95.5*
Oc1c(C=Nc2cccc3cccnc23)sc2ccccc12 | 1 | 1 | 1 | 19.1 | 99.2*
COc1ccc(-c2n(Cc3ccccc3)c3ccccc3[n+]2Cc2ccccc2)cc1 | 1.2 | 1.2 | 1.4 | 26.8 | 99.6*
O=C(NCCc1nc2ccccc2[nH]1)c1cc([N+](=O)[O-])cc([N+](=O)[O-])c1 | 0.9 | 0.9 | 0.9 | -15.7 | 98.3*
Clc1ccc(COc2cccc(CNCc3ccncc3)c2)cc1 | 1.2 | 1 | 0.9 | 34.0 | 94.0*
CN=c1scc(-c2c[nH]c3ccccc23)n1C | 1.1 | 0.9 | 0.9 | 5.2 | -2.6
CCc1cc2cc(C)cc(C)c2[nH]c1=S | 2.9* | 1.8 | 1 | 6.5 | 1.7
Cc1cccc(N2CCN(C(=O)c3cn(C)c(=O)c4c3c3ccccc3n4C)CC2)c1C | 0.9 | 0.9 | 0.8 | 4.9 | 20.9
O=C1[C@@H]2[C@@H]3C[C@@H]([C@H]4ON=C(c5ccc(Cl)cc5)[C@@H]34)[C@@H]2C(=O)N1C1CCCCC1 | 0.9 | 0.8 | 0.8 | 52.5 | -4.5
N#C/C(=C\c1cccc(NC(=O)c2ccccc2Cl)c1)C(=O)NCCc1ccccc1 | 0.9 | 0.9 | 0.9 | 83.8* | 98.9*
CCOc1ccc(/C=C/C(=O)c2cc(Br)ccc(=O)c2O)cc1 | 2* | 1.6 | 0.7 | -28.9 | 8.4
Cc1cccc[n+]1CC(=O)N1c2ccccc2Sc2ccccc21 | 1 | 1 | 1 | 24.6 | 10.6
CS(=O)(=O)N(CC(=O)NCc1ccco1)c1ccccc1Cl | 1.1 | 1 | 0.9 | -26.8 | -3.0
COC(=O)c1ccc(Oc2nc(NC(C)(C)C)nc(N3CCOCC3)n2)cc1 | 1 | 1 | 1 | -2.8 | -9.6
COCC1CCCN(Cc2cn(Cc3ccccc3)nc2-c2cc3ccccc3o2)C1 (stereo not given) | 1 | 1 | 1.1 | 24.1 | 63.9*
CCCCOc1ccc(/C=C/C2=CC(C)(C)NC(=S)N2)cc1OCC | 2* | 1.6 | 1 | 28.1 | 20.2
O=C(NCc1ccc2c(c1)OCO2)c1ccc(COc2cc(Cl)ccc2Cl)o1 | 1 | 0.9 | 1 | 48.6 | 10.4
Oc1ccccc1/C=N/Nc1cc(N2CCCC2)nc(N2CCCC2)n1 | 0.5 | 0.8 | 0.8 | 74.1* | 96.1*
CCOC(=O)c1sc(N=NC2=C(O)CC(C)(C)CC2=O)c(C(=O)OCC)c1C | 1.1 | 1.1 | 1 | -7.0 | -2.6
COC(=O)c1ccc2c(=O)n(CCN3CCOCC3)c(SCC(=O)NCc3ccccc3)nc2c1 | 1 | 1 | 1 | 3.4 | 9.7
CCCCNC(=O)c1cccc2c(=O)c(C)c(-c3ccccc3)oc12 | 1.1 | 0.9 | 0.9 | 11.5 | 0.6

High-throughput results as filed in PubChem.
